# What was measured:
# Format in all cases: functional
# OVCAR-8 = assay: Cytotoxicity against human OVCAR8 cells after 48 hrs by SRB assay; conditions: OVCAR-8, 48 h; for TGI: read-out: pTGI (converted)
# In short: (§1)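 Five-dose screen, 10-fold or ½-log dilutions, compound stock in DMSO. Cells were in RPMI 1640 with 5% FBS and 2 mM glutamine at 5000–40,000 cells/well, preincubated 24 h, 37 °C, 5% CO₂, with a time-zero plate TCA-fixed. After 48 h drug exposure, cells were TCA-fixed and stained with 0.4% SRB, read at 515 nm. GI50, TGI and LC50 were derived from time-zero, control and test absorbances.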
# NCI-H226 = assay: Cytotoxicity against human NCI-H226 cells after 48 hrs by SRB assay; conditions: NCI-H226, 48 h; for TGI: read-out: pTGI (converted); in short: as §1
# COLO 205 = assay: Cytotoxicity against human COLO205 cells after 48 hrs by SRB assay; conditions: COLO 205, 48 h; for TGI: read-out: pTGI (converted)
# In short: (§2)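 NCI 60-cell five-dose screen. Cells grown in RPMI 1640 with 5% FBS and 2 mM glutamine, plated at 5000–40,000 cells/well, and preincubated 24 h at 37 °C in 5% CO2. Time-zero plates fixed with TCA. Five serial dilutions of DMSO stock added, then 48 h exposure. TCA fixation, 0.4% SRB staining, absorbance read at 515 nm. GI50 from [(Ti−Tz)/(C−Tz)]×100 = 50.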
# LOX IMVI = assay: Cytotoxicity against human LOXIMVI cells after 48 hrs by SRB assay; conditions: for TGI: read-out: pTGI (converted); in short: as §2
# OVCAR-4 = assay: Cytotoxicity against human OVCAR4 cells after 48 hrs by SRB assay; conditions: OVCAR-4, 48 h; for TGI: read-out: pTGI (converted); in short: as §1
# HT-29 = assay: Cytotoxicity against human HT-29 cells after 48 hrs by SRB assay; conditions: HT-29, 48 h; for TGI: read-out: pTGI (converted); in short: as §2
# HCT-15 = assay: Cytotoxicity against human HCT15 cells after 48 hrs by SRB assay; conditions: HCT-15, 48 h; for TGI: read-out: pTGI (converted); in short: as §2
# SF-268 = assay: Cytotoxicity against human SF268 cells after 48 hrs by SRB assay; conditions: SF-268, 48 h; for TGI: read-out: pTGI (converted); in short: as §1
# NCI/ADR-RES = assay: Cytotoxicity against human NCI/ADR-RES cells after 48 hrs by SRB assay; conditions: for TGI: read-out: pTGI (converted); in short: as §1
# SF-539 = assay: Cytotoxicity against human SF539 cells after 48 hrs by SRB assay; conditions: SF-539, 48 h; for TGI: read-out: pTGI (converted); in short: as §1
# PC-3 = assay: Cytotoxicity against human PC3 cells after 48 hrs by SRB assay; conditions: PC-3, 48 h; for TGI: read-out: pTGI (converted); in short: as §1
# SK-MEL-28 = assay: Cytotoxicity against human SK-MEL-28 cells after 48 hrs by SRB assay; conditions: SK-MEL-28, 48 h; for TGI: read-out: pTGI (converted); in short: as §1
# EKVX = assay: Cytotoxicity against human EKVX cells after 48 hrs by SRB assay; conditions: for TGI: read-out: pTGI (converted); in short: as §2
# HCT-116 = assay: Cytotoxicity against human HCT116 cells after 48 hrs by SRB assay; conditions: HCT-116, 48 h; for TGI: read-out: pTGI (converted); in short: as §2
# NCI-H322M = assay: Cytotoxicity against human NCI-H322M cells after 48 hrs by SRB assay; conditions: for TGI: read-out: pTGI (converted); in short: as §1
# M14 = assay: Cytotoxicity against human M14 cells after 48 hrs by SRB assay; conditions: M14, 48 h; for TGI: read-out: pTGI (converted); in short: as §2
# SF-295 = assay: Cytotoxicity against human SF295 cells after 48 hrs by SRB assay; conditions: SF-295, 48 h; for TGI: read-out: pTGI (converted); in short: as §1
# SN12C = assay: Cytotoxicity against human SN12C cells after 48 hrs by SRB assay; conditions: for TGI: read-out: pTGI (converted); in short: as §1
# HL-60(TB) = assay: Cytotoxicity against human HL-60(TB) cells after 48 hrs by SRB assay; conditions: HL-60, 48 h; for CC50: read-out: pLC50 (the source's name) (converted); for TGI: read-out: pTGI (converted)
# In short: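 NCI 60-line five-dose screen. Cells are grown in RPMI 1640 with 5% FBS and 2 mM glutamine, plated at 5000–40,000 cells/well, and preincubated 24 h at 37 °C in 5% CO2. Compound is dissolved in DMSO and given at five concentrations (10-fold or ½-log dilutions) for 48 h. Cells are TCA-fixed (HL-60(TB), suspension: 16% final; HOP92, adherent: 10% final), SRB-stained and read at 515 nm. GI50 comes from [(Ti−Tz)/(C−Tz)]×100 = 50.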
# A549 = assay: Cytotoxicity against human A549 cells after 48 hrs by SRB assay; conditions: A549, 48 h; for TGI: read-out: pTGI (converted); in short: as §2
# BT-549 = assay: Cytotoxicity against human BT549 cells after 48 hrs by SRB assay; conditions: BT-549, 48 h; for TGI: read-out: pTGI (converted); in short: as §2
# RPMI-8226 = assay: Cytotoxicity against human RPMI8226 cells after 48 hrs by SRB assay; conditions: RPMI-8226, 48 h; for TGI: read-out: pTGI (converted); in short: as §1
# CAKI-1 = assay: Cytotoxicity against human Caki1 cells after 48 hrs by SRB assay; conditions: CAKI-1, 48 h; for TGI: read-out: pTGI (converted); in short: as §2
# HCC 2998 = assay: Cytotoxicity against human HCC2998 cells after 48 hrs by SRB assay; conditions: HCC 2998, 48 h; for TGI: read-out: pTGI (converted); in short: as §2
# KM12 = assay: Cytotoxicity against human KM12 cells after 48 hrs by SRB assay; conditions: KM12, 48 h; for TGI: read-out: pTGI (converted); in short: as §2
# A498 = assay: Cytotoxicity against human A498 cells after 48 hrs by SRB assay; conditions: A498, 48 h; for TGI: read-out: pTGI (converted); in short: as §2
# Malme-3M = assay: Cytotoxicity against human MALME-3M cells after 48 hrs by SRB assay; conditions: for TGI: read-out: pTGI (converted); in short: as §2
smiles,measurement,setting,value
CSC1=Nc2c(c(C)c(-c3ccccc3)n2CCCN2CCCCC2)C2=NC(=O)CC(C)N12 (stereo unspecified),GI50,OVCAR-8,3.72 µM
same,LC50,OVCAR-8,> 100 µM
same,TGI,OVCAR-8,30.9 µM
same,GI50,NCI-H226,3.55 µM
same,LC50,NCI-H226,> 100 µM
same,TGI,NCI-H226,> 100 µM
same,GI50,COLO 205,1.26 µM
same,LC50,COLO 205,5.01 µM
same,TGI,COLO 205,2.51 µM
same,GI50,LOX IMVI,3.02 µM
same,LC50,LOX IMVI,35.5 µM
same,TGI,LOX IMVI,12.9 µM
same,GI50,OVCAR-4,2.57 µM
same,LC50,OVCAR-4,> 100 µM
same,TGI,OVCAR-4,17.8 µM
same,GI50,HT-29,1.62 µM
same,LC50,HT-29,> 100 µM
same,TGI,HT-29,7.24 µM
same,GI50,HCT-15,4.47 µM
same,LC50,HCT-15,> 100 µM
same,TGI,HCT-15,28.2 µM
same,GI50,SF-268,3.39 µM
same,LC50,SF-268,45.7 µM
same,TGI,SF-268,14.1 µM
same,GI50,NCI/ADR-RES,17 µM
same,LC50,NCI/ADR-RES,> 100 µM
same,TGI,NCI/ADR-RES,74.1 µM
same,GI50,SF-539,6.46 µM
same,LC50,SF-539,> 100 µM
same,TGI,SF-539,87.1 µM
same,GI50,PC-3,1.38 µM
same,LC50,PC-3,9.12 µM
same,TGI,PC-3,3.55 µM
same,GI50,SK-MEL-28,2.88 µM
same,LC50,SK-MEL-28,36.3 µM
same,TGI,SK-MEL-28,13.2 µM
same,GI50,EKVX,3.02 µM
same,LC50,EKVX,> 100 µM
same,TGI,EKVX,20 µM
same,GI50,HCT-116,2.4 µM
same,LC50,HCT-116,> 100 µM
same,TGI,HCT-116,> 100 µM
same,GI50,NCI-H322M,6.17 µM
same,LC50,NCI-H322M,> 100 µM
same,TGI,NCI-H322M,89.1 µM
same,GI50,M14,3.63 µM
same,LC50,M14,64.6 µM
same,TGI,M14,17.4 µM
same,GI50,SF-295,2.57 µM
same,LC50,SF-295,69.2 µM
same,TGI,SF-295,10.2 µM
same,GI50,SN12C,2.29 µM
same,LC50,SN12C,> 100 µM
same,TGI,SN12C,10.7 µM
same,GI50,HL-60(TB),1.82 µM
same,CC50,HL-60(TB),8.32 µM
same,TGI,HL-60(TB),3.89 µM
same,GI50,A549,2.95 µM
same,LC50,A549,79.4 µM
same,TGI,A549,10.7 µM
same,GI50,BT-549,2.63 µM
same,LC50,BT-549,85.1 µM
same,TGI,BT-549,9.55 µM
same,GI50,RPMI-8226,0.166 µM
same,LC50,RPMI-8226,4.27 µM
same,TGI,RPMI-8226,1.2 µM
same,LC50,CAKI-1,> 100 µM
same,TGI,CAKI-1,18.6 µM
same,GI50,HCC 2998,3.24 µM
same,LC50,HCC 2998,61.7 µM
same,TGI,HCC 2998,16.2 µM
same,GI50,KM12,3.16 µM
same,LC50,KM12,33.9 µM
same,TGI,KM12,11 µM
same,GI50,A498,3.16 µM
same,LC50,A498,> 100 µM
same,TGI,A498,9.12 µM
same,GI50,Malme-3M,2.34 µM
same,LC50,Malme-3M,53.7 µM
same,TGI,Malme-3M,7.24 µM
CSC1=Nc2c(c(C)c(-c3ccccc3)n2CCCCl)C2=NC(=O)CN12,GI50,OVCAR-8,16.2 µM
same,LC50,OVCAR-8,> 100 µM
same,TGI,OVCAR-8,72.4 µM
same,GI50,NCI-H226,11 µM
same,LC50,NCI-H226,81.3 µM
same,TGI,NCI-H226,29.5 µM
same,GI50,COLO 205,4.17 µM
same,LC50,COLO 205,47.9 µM
same,TGI,COLO 205,15.1 µM
same,GI50,LOX IMVI,4.17 µM
same,LC50,LOX IMVI,50.1 µM
same,TGI,LOX IMVI,17.4 µM
same,GI50,OVCAR-4,6.76 µM
same,LC50,OVCAR-4,> 100 µM
same,TGI,OVCAR-4,44.7 µM
same,GI50,HT-29,3.89 µM
same,LC50,HT-29,> 100 µM
same,TGI,HT-29,19.5 µM
same,GI50,HCT-15,4.07 µM
same,LC50,HCT-15,> 100 µM
same,TGI,HCT-15,21.4 µM
same,GI50,SF-268,8.51 µM
same,LC50,SF-268,> 100 µM
same,TGI,SF-268,47.9 µM
same,GI50,NCI/ADR-RES,4.27 µM
same,LC50,NCI/ADR-RES,> 100 µM
same,TGI,NCI/ADR-RES,> 100 µM
same,GI50,SF-539,3.39 µM
same,LC50,SF-539,39.8 µM
same,TGI,SF-539,14.1 µM
same,GI50,PC-3,8.71 µM
same,LC50,PC-3,> 100 µM
same,TGI,PC-3,> 100 µM
same,GI50,SK-MEL-28,10.2 µM
same,LC50,SK-MEL-28,63.1 µM
same,TGI,SK-MEL-28,25.1 µM
same,GI50,EKVX,6.92 µM
same,LC50,EKVX,> 100 µM
same,TGI,EKVX,30.9 µM
same,GI50,HCT-116,3.16 µM
same,LC50,HCT-116,> 100 µM
same,TGI,HCT-116,47.9 µM
same,GI50,NCI-H322M,9.77 µM
same,LC50,NCI-H322M,58.9 µM
same,TGI,NCI-H322M,24.5 µM
same,GI50,M14,3.31 µM
same,LC50,M14,> 100 µM
same,TGI,M14,15.1 µM
same,GI50,SF-295,4.07 µM
same,LC50,SF-295,> 100 µM
same,TGI,SF-295,26.9 µM
same,GI50,SN12C,6.31 µM
same,LC50,SN12C,> 100 µM
same,TGI,SN12C,38.9 µM
same,GI50,HL-60(TB),3.39 µM
same,CC50,HL-60(TB),> 100 µM
same,TGI,HL-60(TB),> 100 µM
same,GI50,A549,7.76 µM
same,LC50,A549,> 100 µM
same,TGI,A549,66.1 µM
same,GI50,BT-549,4.9 µM
same,LC50,BT-549,> 100 µM
same,TGI,BT-549,35.5 µM
same,GI50,RPMI-8226,3.72 µM
same,LC50,RPMI-8226,> 100 µM
same,TGI,RPMI-8226,66.1 µM
same,GI50,CAKI-1,4.57 µM
same,LC50,CAKI-1,> 100 µM
same,TGI,CAKI-1,28.2 µM
same,GI50,HCC 2998,4.57 µM
same,LC50,HCC 2998,64.6 µM
same,TGI,HCC 2998,19.5 µM
same,GI50,KM12,4.17 µM
same,LC50,KM12,81.3 µM
same,TGI,KM12,18.6 µM
same,GI50,A498,3.89 µM
same,LC50,A498,53.7 µM
same,TGI,A498,15.1 µM
same,GI50,Malme-3M,8.32 µM
same,LC50,Malme-3M,58.9 µM
same,TGI,Malme-3M,23.4 µM

# — ChEMBL document CHEMBL2062453, “Lead optimization through VLAK protocol: new annelated pyrrolo-pyrimidine derivatives as antitumor agents” (2012)
